From PubChem BioAssay
CFTR F508del cor: correctors of CFTR F508del function in bronchial epithelial cells. CFBE cells, YFP halide quenching; stimulated with forskolin plus potentiator P3; % fluorescence drop versus neutral controls. 350,000 compounds, 0.36% hits. activity (quench increase), % at 7.58 µM;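 active = mean added fluorescence quench of at least 8% versus neutral control, with both replicates also reaching 8%; inconclusive = only one of the mean or replicate conditions met; inactive = mean below 8% and not both replicates reaching 8%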;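 also: cells transiently co-express mutant CFTR-F508del with the halide-sensitive YFP; corrector assay measuring rescue of mutant channel to the surface after 24 h compound exposure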
DENV2 CPE: DENV2-induced cell death inhibition; DENV2-infected cells, cytopathic effect rescue, plate reader; CPE inhibition, % at 9.99 µM; 350,000 compounds, 1.7% hits; in the data active = CPE inhibition above about 20%, passing the limit was not always enough; inconclusive = no clear call, values can overlap the other calls; tested in BHK-21 cells
Cneo AK release: Cryptococcus neoformans lysis via adenylate kinase release; C. neoformans lysis, adenylate kinase release luminescence, 4 h; normalised: neutral wells 0, clomiphene wells 100; lysis activity, % at 15 µM; 360,000 compounds, 0.2% hits; AID 651654;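 active = mean lysis activity across replicates of at least 80%, whatever share of replicates individually reach that level; inactive = mean lysis activity below 80%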
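Schedule: static 4 h at 37 °C with compound, 1 h detection; system: C. neoformans cells; benchmarks: Clomiphene as positive control; buffer or medium: fresh YPD medium; measure: luminescence rise reflecting yeast cell lysis; measured by: luminescent adenylate kinase detection reagent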
ERp5 block: ERp5 (human) disulfide isomerase inhibition. 350,000 compounds, 0.05% hits. AID 651711. Q15084. ERp5 insulin aggregation, absorbance 650 nm, 90 min. inhibition, % at 9.99 µM;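 active = mean replicate inhibition above about 25%, with every replicate also reaching it, limit read from the data, passing the limit was not always enough; inconclusive = only one of those two criteria met; inactive = neither criterion met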
C2C12 statin: protects C2C12 myotubes from simvastatin toxicity. ATP luminescence, 48 h; scaled: DMSO 0, geranylgeraniol control 100. rescue of ATP level, % at 7.49 µM. 330,000 compounds, 0.78% hits. AID 602340;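 active = mean ATP rescue above about 67%, or every replicate alone reaching that limit, limit read from the data, passing the limit was not always enough; inconclusive = no clear call, values can overlap the other calls; inactive = mean under the limit and some replicate under it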;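 also: myotubes were challenged with 10 µM simvastatin during compound exposure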
PDI inh: blocks human protein disulfide isomerase activity; P07237; PDI insulin aggregation turbidity, A650, 90 min; inhibition, % at 10 µM; 350,000 compounds, 0.052% hits; AID 588391;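 active = mean inhibition across replicates of 30% or more, whatever share of single replicates reach that level; inconclusive = mean inhibition below 30% while every single replicate reaches 30%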
Target sequence (P07237 whole entry, looked up): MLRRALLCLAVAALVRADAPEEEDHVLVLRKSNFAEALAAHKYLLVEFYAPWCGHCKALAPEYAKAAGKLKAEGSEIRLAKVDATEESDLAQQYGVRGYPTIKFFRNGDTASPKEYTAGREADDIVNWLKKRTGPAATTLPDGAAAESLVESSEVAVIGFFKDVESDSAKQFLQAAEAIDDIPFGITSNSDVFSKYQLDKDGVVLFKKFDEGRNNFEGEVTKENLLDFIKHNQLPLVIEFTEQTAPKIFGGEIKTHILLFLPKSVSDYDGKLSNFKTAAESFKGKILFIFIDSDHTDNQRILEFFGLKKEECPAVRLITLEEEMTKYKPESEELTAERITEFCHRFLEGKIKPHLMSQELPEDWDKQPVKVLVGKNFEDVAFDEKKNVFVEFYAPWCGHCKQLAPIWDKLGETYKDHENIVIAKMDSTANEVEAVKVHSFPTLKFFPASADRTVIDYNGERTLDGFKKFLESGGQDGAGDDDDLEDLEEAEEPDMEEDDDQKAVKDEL
Numbers stand for hits; 0 = inactive; ? = inconclusive; - = no result given. Hits are enriched below; roughly 2.3% of the tested compounds scored in any of these assays.

SMILES	CFTR F508del cor	DENV2 CPE	Cneo AK release	ERp5 block	C2C12 statin	PDI inh
N#C[C@@H]1N[C@H](CO)[C@H]1c1ccccc1	0	38	0	0	0	-
COCC(=O)N(C)C[C@@H]1Oc2ncc(C#CC(C)(C)O)cc2C(=O)N([C@@H](C)CO)C[C@H]1C	0	0	0	0	0	-
C[C@@H]1CN([C@H](C)CO)C(=O)c2cc(NS(=O)(=O)c3ccc(Cl)cc3)ccc2O[C@H]1CN(C)Cc1ccccc1	0	0	0	0	0	-
C[C@H](CO)N1C[C@H](C)[C@@H](CN(C)C(=O)C2CC2)Oc2cc(C#Cc3ccccc3)ccc2S1(=O)=O	0	174.4	0	0	0	-
CCN1CCN(S(=O)(=O)c2ccc(Cl)c(C(=O)N(C)CCOc3ccc(Cl)cc3)c2)CC1	0	67	-	0	-	0
O=C(O)c1ccccc1-c1ccccc1C(=O)Nc1ccc2c(c1)CCC2	0	0	0	0	0	0
CCN(CC)S(=O)(=O)c1ccc(N2CCOCC2)c(NC(=O)c2ccccc2)c1	0	26	-	0	-	0
O=C(C[C@H]1CC[C@H]2[C@@H](COC[C@H](O)CN2S(=O)(=O)c2ccccc2)O1)N1CCOCC1	0	0	0	0	0	-
C[C@H](CO)N1C[C@H](C)[C@@H](CN(C)Cc2ccncc2)Oc2cc(C3=CCCC3)ccc2S1(=O)=O	0	0	0	0	0	-
COc1ccc(S(=O)(=O)N2CCCCCC2)cc1C(=O)N(C)CCOc1ccc(Cl)cc1	0	0	0	0	0	0
O=C(NC[C@H]1[C@H](c2ccccc2)[C@H](CO)N1Cc1ccccn1)C1CCC1	0	0	0	-	0	-
O=C(Cc1ccncc1)NCC[C@@H]1CC[C@H](NC(=O)Nc2ccc(Cl)cc2)[C@H](CO)O1	0	0	0	0	0	-
C/C=C/c1ccc([C@@H]2[C@@H](CO)N(C(=O)c3cnccn3)C23CN(C(=O)CC)C3)cc1	0	0	-	0	-	-
S=C(NCc1cccs1)NCC1CCCO1 (stereo not given)	0	0	-	0	-	0
COc1ccc(C(=O)Nc2ccnn2C2CCN(C(=O)c3cnsn3)CC2)cc1	0	40	0	0	0	0
C[C@H]1CN([C@@H](C)CO)C(=O)Cc2cc(NC(=O)Nc3ccc4c(c3)OCO4)ccc2O[C@H]1CN(C)Cc1ccccc1	0	46	0	0	0	-
Cc1ccc(S(=O)(=O)Cc2ccccc2Cl)cc1	-	29	-	0	-	0
COc1ccc(NC(=O)N(C)C[C@H]2OCCCC[C@H](C)Oc3ccc(NC(=O)C4CCCCC4)cc3C(=O)N([C@@H](C)CO)C[C@@H]2C)cc1	0	-	90	0	-	-
Cc1noc(C)c1S(=O)(=O)Nc1ccc2c(c1)C(=O)N([C@@H](C)CO)C[C@@H](C)[C@H](CN(C)S(=O)(=O)c1ccccc1)OCCCC[C@H](C)O2	0	0	0	0	-	-
CCc1cc(=O)oc2cc(OCC(=O)NC3CC(C)(C)NC(C)(C)C3)ccc12	0	35.7	0	0	0	0
O=C(NNC(=O)NC1CCCCC1)NC1CCCCC1	0	0	-	0	-	0
C[C@@H]1CN([C@H](C)CO)C(=O)c2cccc(NC(=O)Nc3ccccc3)c2O[C@@H]1CN(C)Cc1ccc(Cl)c(Cl)c1	0	75.8	101.1	0	0	-
CS(=O)(=O)N(Cc1ccc(F)cc1)Cc1nc2ccccc2c(=O)[nH]1	-	-	0	-	99	0
CNC(=O)CSc1nc2nn(-c3ccccc3)c(=O)c-2c2n1CCCCC2	0	0	0	0	0	0
C[C@@H]1CN([C@H](C)CO)C(=O)Cc2cc(NC(=O)Cc3cn(C)c4ccccc34)ccc2O[C@H]1CN(C)Cc1ccc(Cl)c(Cl)c1	0	0	0	0	94.9	-
COCCCN1C(=O)C(CC(=O)NC(c2ccccc2)c2ccccc2)CC(C(=O)N(C(C)C)C(C)C)=C1C (stereo not given)	0	57	0	0	0	-
CO[C@H](CN(C)Cc1nccs1)[C@H](C)CN([C@H](C)CO)S(=O)(=O)c1ccc(C)cc1	0	0	0	0	0	-
COc1ccc(Nc2nc(-c3sc(C)nc3C)cs2)cc1	9.1	0	0	0	0	0
Cc1nc2nc(Cc3ccccc3)nn2c(C)c1Cl	-	-	0	-	0	0
C[C@@H]1CN([C@@H](C)CO)C(=O)c2cccc(NS(=O)(=O)c3ccc(F)cc3)c2O[C@@H]1CN(C)Cc1ccc(Cl)c(Cl)c1	0	0	0	0	0	-
